The record followed here is ChEMBL document CHEMBL1944548, “Discovery of kinase spectrum selective macrocycle (16E)-14-methyl-20-oxa-5,7,14,26-tetraazatetracyclo[19.3.1.1(2,6).1(8,12)]heptacosa-1(25),2(26),3,5,8(27),9,11,16,21,23-decaene (SB1317/TG02), a potent inhibitor of cyclin dependent kinases (CDKs), Janus kinase 2 (JAK2), and fms-like tyrosine …” (J Med Chem, 2012).

A word on the IC50: it is the concentration that gives 50% inhibition. Broadly, the solubility is how much of the substance goes into solution per volume. A higher solubility goes with much dissolved substance. The term half-life denotes the time needed for the level to fall by half in the phase considered. The term bioavailability denotes the share of a dose that reaches the circulation, judged against a reference dose that is usually intravenous. The low end stands for little systemic uptake, the high end for much systemic uptake.

Data set [1] concerns the target T1, Receptor-type tyrosine-protein kinase FLT3 (Homo sapiens, UniProt P36888).
T1 sequence (P36888 whole entry): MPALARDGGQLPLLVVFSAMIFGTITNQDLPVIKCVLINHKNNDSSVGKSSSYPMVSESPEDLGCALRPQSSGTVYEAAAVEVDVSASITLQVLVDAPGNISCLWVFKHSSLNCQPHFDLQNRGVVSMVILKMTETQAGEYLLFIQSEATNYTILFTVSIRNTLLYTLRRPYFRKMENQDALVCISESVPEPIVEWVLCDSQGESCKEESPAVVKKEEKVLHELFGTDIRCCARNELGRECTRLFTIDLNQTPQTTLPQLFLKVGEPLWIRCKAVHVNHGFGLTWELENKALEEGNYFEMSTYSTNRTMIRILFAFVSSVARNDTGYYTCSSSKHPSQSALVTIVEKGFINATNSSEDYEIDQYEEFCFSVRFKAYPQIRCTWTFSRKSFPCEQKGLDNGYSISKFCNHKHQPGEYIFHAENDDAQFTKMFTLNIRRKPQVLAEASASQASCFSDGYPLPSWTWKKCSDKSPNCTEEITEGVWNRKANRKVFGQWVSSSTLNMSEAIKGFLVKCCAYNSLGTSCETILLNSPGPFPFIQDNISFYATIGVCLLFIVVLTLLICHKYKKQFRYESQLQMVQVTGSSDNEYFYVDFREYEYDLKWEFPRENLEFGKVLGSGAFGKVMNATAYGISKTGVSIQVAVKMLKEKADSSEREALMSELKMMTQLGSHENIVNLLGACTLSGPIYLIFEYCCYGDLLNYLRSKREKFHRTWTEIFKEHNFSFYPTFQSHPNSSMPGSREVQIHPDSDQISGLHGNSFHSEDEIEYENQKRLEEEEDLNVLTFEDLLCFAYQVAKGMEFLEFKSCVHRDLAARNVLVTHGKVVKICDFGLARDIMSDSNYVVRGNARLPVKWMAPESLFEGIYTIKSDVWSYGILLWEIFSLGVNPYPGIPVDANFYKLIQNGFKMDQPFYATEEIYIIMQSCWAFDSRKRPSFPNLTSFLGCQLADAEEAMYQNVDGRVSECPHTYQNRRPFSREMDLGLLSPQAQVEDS
Kind of data set: Inhibition of recombinant Flt3 using poly(Glu,Tyr) as substrate after 2 hrs by luminescence assay.

Data set [2] concerns the target Cyclin-dependent kinase 2/cyclin A (Homo sapiens, UniProt P24941). Kind of data set: Inhibition of recombinant Cdk2/cyclin A using RbING as substrate after 2 hrs by luminescence assay. The data set is classed as protein-complex assay.
The target of data set [3] is Tyrosine-protein kinase JAK2 (Homo sapiens, UniProt O60674). Briefly: Inhibition of recombinant JAK2 using poly(Glu,Ala,Tyr) as substrate after 2 hrs by luminescence assay.
Sequence of Tyrosine-protein kinase JAK2 (O60674 whole entry): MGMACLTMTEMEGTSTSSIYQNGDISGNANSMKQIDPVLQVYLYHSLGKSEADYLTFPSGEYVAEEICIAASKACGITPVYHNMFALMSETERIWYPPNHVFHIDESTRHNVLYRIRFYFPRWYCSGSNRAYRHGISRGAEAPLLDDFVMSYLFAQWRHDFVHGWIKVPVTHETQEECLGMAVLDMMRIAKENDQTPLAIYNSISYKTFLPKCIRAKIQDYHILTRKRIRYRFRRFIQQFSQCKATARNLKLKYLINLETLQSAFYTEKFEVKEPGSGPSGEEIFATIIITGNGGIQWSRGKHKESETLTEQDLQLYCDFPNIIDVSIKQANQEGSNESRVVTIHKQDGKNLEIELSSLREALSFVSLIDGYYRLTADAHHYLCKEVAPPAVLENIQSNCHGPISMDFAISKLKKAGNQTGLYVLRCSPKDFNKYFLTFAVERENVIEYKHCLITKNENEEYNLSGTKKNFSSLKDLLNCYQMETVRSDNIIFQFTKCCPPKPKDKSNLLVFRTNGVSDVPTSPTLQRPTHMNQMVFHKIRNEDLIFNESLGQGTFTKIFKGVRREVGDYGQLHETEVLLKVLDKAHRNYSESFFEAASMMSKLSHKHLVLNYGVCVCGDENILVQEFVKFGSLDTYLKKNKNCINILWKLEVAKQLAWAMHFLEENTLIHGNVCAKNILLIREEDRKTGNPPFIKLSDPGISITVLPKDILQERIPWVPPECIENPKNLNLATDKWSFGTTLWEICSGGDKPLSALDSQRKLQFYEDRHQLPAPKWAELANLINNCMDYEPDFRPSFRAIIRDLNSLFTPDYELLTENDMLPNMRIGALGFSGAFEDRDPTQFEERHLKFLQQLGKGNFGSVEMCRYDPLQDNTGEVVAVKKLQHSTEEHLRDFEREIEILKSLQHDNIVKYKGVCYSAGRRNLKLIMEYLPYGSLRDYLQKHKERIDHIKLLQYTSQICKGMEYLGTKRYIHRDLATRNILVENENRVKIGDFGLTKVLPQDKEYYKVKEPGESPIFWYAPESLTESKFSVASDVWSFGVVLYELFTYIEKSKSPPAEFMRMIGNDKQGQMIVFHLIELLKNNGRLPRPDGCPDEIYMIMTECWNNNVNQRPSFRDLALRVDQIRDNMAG
Data set [4] is described as follows: Solubility of the compound in PBS buffer at 250 uM at pH 7 by UV spectrophotometry. The data set is classed as physicochemical.
Another data set relates to HCT-116. Briefly: Antiproliferative activity against human HCT116 cells after 48 hrs. The data set is classed as functional, cell-based. Particulars: HCT-116, 48 h.
Another data set relates to HL-60. Kind of data set: Antiproliferative activity against human HL60 cells after 48 hrs. Particulars: HL-60, 48 h. The data set is classed as functional, cell-based.
A short description of data set [5]: Half life in human liver microsomes at 5 uM by LC-MS/MS analysis. The data set is classed as ADME, Microsome. The gist of the method: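 5 μM with mouse, rat, dog or human liver microsomes (~0.87 mg/mL), 50 mM potassium phosphate pH 7.4, NADPH regeneration system, 37 °C.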
Background: Microsomes from liver hold many membrane-bound enzymes, among them those of drug oxidation.

A short description of data set [6]: Oral bioavailability in nude mouse at 50 mg/kg. The settings on record: in vivo. The data set is classed as ADME, organism-based.

Structures are written as SMILES. Values after ≈ are worked out from the molar mass of the structure shown.

As to `CN1C/C=C/CC(=O)Nc2cccc(c2)-c2ccnc(n2)Nc2cccc(c2)C1`, the concentration for half-maximal inhibition (IC50) in data set [1] is 2.75 µM; in data set [2], 4.6 µM; in data set [3], over 10 µM.
On the same counts, the results for `FC(F)(F)CN1C/C=C/CCOc2cccc(c2)-c2ccnc(n2)Nc2ccc(OCCN3CCCC3)c(c2)C1` are 0.11 µM, over 10 µM and 0.22 µM.
Turning to `CN1C/C=C/CCOc2cccc(c2)-c2ccnc(n2)Nc2ccc(OCCN3CCCC3)c(c2)C1`, the IC50 turned out to be 0.035 µM in data set [1], 0.25 µM in data set [2] and 0.056 µM in data set [3]. In data set [4], this molecule showed a solubility at 250 µM of 0.15 mg/mL (≈ 309 µM).
`C1=C/CN(Cc2ccccn2)Cc2cccc(c2)Nc2nccc(n2)-c2cccc(c2)OCC/1`: the IC50 in data set [1] stood at 1.45 µM; in data set [2], 0.48 µM; in data set [3], 1.35 µM.
With `CN1C/C=C/CCOc2cccc(c2)-c2ccnc(n2)Nc2ccc(OCCN3CCCCC3)c(c2)C1`, the figures for the IC50 in data set [1], in data set [2] and in data set [3] were 0.045 µM, 0.26 µM and 0.062 µM, respectively. In data set [4], this molecule returned a solubility at 250 µM of 0.146 mg/mL (≈ 292 µM).
With `CC(C)NCC(=O)N1C/C=C/CCOc2cccc(c2)-c2ccnc(n2)Nc2cccc(c2)C1`, the IC50 amounted to 0.14 µM in data set [1] and 0.53 µM in data set [2]. This molecule had a solubility at 250 µM in data set [4] of 0.105 mg/mL (≈ 230 µM).
With `CN1C/C=C/CCOc2cccc(c2)-c2ccnc(n2)Nc2cc(cc(NC(=O)C(F)(F)F)c2)C1`, the values for the IC50 in data set [1], in data set [2] and in data set [3] were 0.019 µM, 0.008 µM and 0.05 µM, respectively.
In the case of `CN1C/C=C/COCc2cccc(c2)Nc2nccc(n2)-c2cccc(c2)C1`, the IC50 in data set [1] stood at 0.31 µM; in data set [2] it was 0.099 µM; in data set [3] it was 0.23 µM.
On the same counts, the results for `C1=C/CNc2cccc(c2)Nc2nccc(n2)-c2cccc(c2)OCC/1` are 2.9 µM, 0.15 µM and 3.3 µM.
In the case of `COc1cc2cc(c1OCCN1CCCC1)CN(C)C/C=C/CCOc1cccc(c1)-c1ccnc(n1)N2`, the figures for the 50% inhibitory concentration (IC50) in data set [1], in data set [2] and in data set [3] were 0.098 µM, 6.7 µM and 0.21 µM, respectively.
With `CN1C/C=C/COCc2cccc(c2)-c2ccnc(n2)Nc2cccc(c2)C1`, the IC50 worked out at 0.21 µM in data set [1], 0.66 µM in data set [2] and 1.7 µM in data set [3].
In the case of `CN1C/C=C/CCOc2cccc(c2)-c2ccnc(n2)Nc2ccc(OCCN3CCOCC3)c(c2)C1`, the IC50 stood at 0.04 µM in data set [1], 0.3 µM in data set [2] and 0.12 µM in data set [3]. Also, the solubility at 250 µM in data set [4] is 0.154 mg/mL (≈ 307 µM).
With `O=C1CC/C=C\COc2cccc(c2)-c2ccnc(n2)Nc2cccc(c2)N1`, the values for the IC50 in data set [1], in data set [2] and in data set [3] were 1.02 µM, 2.6 µM and 1.75 µM, respectively.
On the same counts, the results for `COCCOc1ccc2cc1CN(C)C/C=C/CCOc1cccc(c1)-c1ccnc(n1)N2` are 0.025 µM, 0.11 µM and 0.062 µM.
In the case of `C1=C/CNCc2cccc(c2)Nc2nccc(n2)-c2cccc(c2)OCC/1`, the figures for the half-inhibitory concentration (IC50) in data set [1] and in data set [2] were 0.11 µM and 0.021 µM, respectively.
For `COc1ccc2cc1OCC/C=C/CN(C)Cc1cccc(c1)Nc1nccc-2n1`, the IC50 in data set [1] was found to be 0.31 µM; in data set [2], 2.3 µM; in data set [3], 0.51 µM.
As for `CN1C/C=C/CCOc2cccc(c2)-c2ccnc(n2)Nc2ccc(N3CCOCC3)c(c2)C1`, the IC50 in data set [1] is 0.071 µM; in data set [2] it was 0.074 µM; in the data set on HCT-116, 0.41 µM; in the data set with HL-60 it was 0.076 µM; in data set [3] it was 0.049 µM. Also, the half-life at 5 µM in data set [5] worked out at 21 min. The same molecule showed a solubility at 250 µM in data set [4] of 0.147 mg/mL (≈ 321 µM).
In the case of `CC(C)CN1C/C=C/CCOc2cccc(c2)-c2ccnc(n2)Nc2cccc(c2)C1`, the IC50 was 0.19 µM in data set [1], 0.2 µM in data set [2] and 1.5 µM in data set [3].
On the same counts, the results for `CN1C/C=C/CCOc2cccc(c2)-c2ccnc(n2)Nc2ccc(OC(F)(F)F)c(c2)C1` are 0.16 µM, 0.057 µM and 0.15 µM.
On the same counts, the results for `O=C(N1C/C=C/CCOc2cccc(c2)-c2ccnc(n2)Nc2cccc(c2)C1)C(F)(F)F` are over 10 µM, over 10 µM and over 10 µM.
On the same counts, the results for `COCCN1C/C=C/CCOc2cccc(c2)-c2ccnc(n2)Nc2cccc(c2)C1` are 0.49 µM, 0.41 µM and 1.6 µM.
On to `OCCN1C/C=C/CCOc2cccc(c2)-c2ccnc(n2)Nc2cccc(c2)C1`, for which the IC50 in data set [1] was 0.35 µM; in data set [2] it was 0.1 µM.
Consider `N#CCN1C/C=C/CCOc2cccc(c2)-c2ccnc(n2)Nc2ccc(OCCN3CCCC3)c(c2)C1`, for which the IC50 stood at 0.029 µM in data set [1], 0.31 µM in data set [2] and 0.15 µM in data set [3].
Consider `C1=C/CN(C2CC2)Cc2cccc(c2)Nc2nccc(n2)-c2cccc(c2)OCC/1`, for which the IC50 in data set [1] is 0.042 µM; in data set [3], 0.09 µM.
Regarding `CC(C)(C)CN1C/C=C/CCOc2cccc(c2)-c2ccnc(n2)Nc2cccc(c2)C1`, the IC50 in data set [1], in data set [2] and in data set [3] was over 10 µM in each case.
As for `CN1C/C=C/CCOc2cccc(c2)-c2ccnc(n2)Nc2ccc(Cl)c(c2)C1`, the results for the IC50 in data set [1], in data set [2] and in data set [3] were 0.077 µM, 0.024 µM and 0.082 µM, respectively.
On the same counts, the results for `CN1C/C=C/CCOc2cccc(c2)-c2ccnc(n2)Nc2cc(N)cc(c2)C1` are 0.019 µM, 0.007 µM and 0.05 µM.
On the same counts, the results for `CN1C/C=C/CNC(=O)c2cccc(c2)-c2ccnc(n2)Nc2cccc(c2)C1` are over 10 µM, over 10 µM and over 10 µM.
Regarding `C1=C/CN(CC2CC2)Cc2cccc(c2)Nc2nccc(n2)-c2cccc(c2)OCC/1`, the IC50 in data set [1] worked out at 0.27 µM; in data set [2] it was 0.094 µM; in data set [3] it was 1.5 µM.
Turning to `CCS(=O)(=O)CCOc1ccc2cc1CN(C)C/C=C/CCOc1cccc(c1)-c1ccnc(n1)N2`, the IC50 was 0.093 µM in data set [1], 0.17 µM in data set [2] and 0.11 µM in data set [3].
`CCS(=O)(=O)c1ccc2cc1CN(C)C/C=C/CCOc1cccc(c1)-c1ccnc(n1)N2`: the IC50 in data set [1] is 0.44 µM; in data set [2] it was 0.022 µM; in data set [3] it was 0.1 µM.
On to `CN1C/C=C/CCOc2cccc(c2)-c2ccnc(n2)Nc2cc(cc(NC(=O)N3CCOCC3)c2)C1`, for which the figures for the IC50 in data set [1], in data set [2] and in data set [3] were 0.037 µM, 0.087 µM and 0.044 µM, respectively.
On the same counts, the results for `CN1C/C=C/CCOc2cc(F)cc(c2)-c2ccnc(n2)Nc2cccc(c2)C1` are 0.022 µM, 0.009 µM and 0.16 µM.
As to `CN1C/C=C/CCOc2cccc(c2)-c2cc(N3CCCC3)nc(n2)Nc2cccc(c2)C1`, the IC50 in data set [1], in data set [2] and in data set [3] was over 10 µM throughout.
With `CN1C/C=C/CCOc2cccc(c2)-c2ccnc(n2)Nc2ccc(OCC(=O)N3CCCC3)c(c2)C1`, the IC50 in data set [1] amounted to 0.15 µM; in data set [2], 0.39 µM; in data set [3], 0.14 µM.
With `CCN(CC)CCOc1ccc2cc1CN(C)C/C=C/CCOc1cccc(c1)-c1ccnc(n1)N2`, the IC50 is 0.03 µM in data set [1], 0.3 µM in data set [2] and 0.048 µM in data set [3]. Further, the bioavailability in data set [6] was 5%. This molecule also had a solubility at 250 µM in data set [4] of 0.15 mg/mL (≈ 308 µM).
Consider `COc1ccc2cc1CN(C)C/C=C/CCOc1cccc(c1)-c1ccnc(n1)N2`, for which the half-maximal inhibitory concentration (IC50) in data set [1] turned out to be 0.066 µM; in data set [2] it was 0.077 µM; in data set [3], 0.28 µM.
For the molecule `Cc1cc2nc(n1)Nc1cccc(c1)CN(C)C/C=C/CCOc1cccc-2c1`, the IC50 in data set [1] was 1.7 µM; in data set [2] it was 4.7 µM; in data set [3], over 10 µM.
On the same counts, the results for `CN1CCN(CCOc2ccc3cc2CN(C)C/C=C/CCOc2cccc(c2)-c2ccnc(n2)N3)CC1` are 0.25 µM, 0.9 µM and 0.22 µM.
